Laboratory results: ChEMBL document CHEMBL1137010, “Improved peptide prodrugs of 5-ALA for PDT: rationalization of cellular accumulation and protoporphyrin IX production by direct determination of cellular prodrug uptake and prodrug metabolization” (J Med Chem, 2009)
Activity calls are given as the source filed them. The calls are words filed in the database; no cut-off is given here.

Columns and labels:
PAM212 [1] = test: Drug uptake in mouse PAM212 cells assessed as enhanced PpIX fluorescence at 0.1 mM after 4 hrs; format: ADME, cell-based; conditions: pam212, 4 h, 100 µM
Procedure, shortened: (§1)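 PAM212 cells were seeded 5 × 10^4/well, grown 48 h, PBS-washed and incubated with drug at 0.01 or 0.1 mM in serum-free medium for 4 or 6 h. Untreated wells gave background and ALA wells served as reference. Well fluorescence: excitation 410 nm, emission 635 nm, scans 600–750 nm. Mean intensity (arbitrary units) after control subtraction, calibrated against rhodamine B.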

[2] = Chromatographic hydrophobicity index in methanol solution under isocratic conditions at pH 6.8; format: physicochemical
Procedure, shortened: (§2)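 RP-HPLC on a C18 column at 35 °C, 0.7 mL/min. Mobile phase was CH3CN or CH3OH with 50 mM aq ammonium formate (pH 6.8). […], with t0 from uracil and tR measured in duplicate. Six isocratic compositions were chosen so that −1.5 < log k < 0.6, and the index was derived from the linear log k versus organic-fraction relation.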

[3] = Chromatographic hydrophobicity index in acetonitrile solution under isocratic conditions at pH 6.8; format: physicochemical; procedure, shortened: as §2
PAM212 [4] = test: Drug uptake in mouse PAM212 cells assessed as PpIX production per mg of protein at 1 mM after 4 hrs; format: ADME, cell-based; conditions: pam212, 4 h, 1000 µM
Procedure, shortened: (§3)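 Cells (PAM212; A549 in F12K; Caco-2 in EMEM, 37 °C, 5% CO2) were seeded in 100 mm dishes and grown 48 h at 37 °C. After PBS washing they were incubated 4 h at 37 °C with 0.1 or 1 mM drug, washed, lysed 15 min and scraped, then centrifuged at 1800 g for 10 min. Supernatant PpIX was read by fluorescence (410/635 nm) against a PpIX standard curve and normalized to protein by BCA.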

PAM212 [5] = test: Drug uptake in mouse PAM212 cells assessed as PpIX production per mg of protein at 0.1 mM after 4 hrs; format: ADME, cell-based; conditions: pam212, 4 h, 100 µM; procedure, shortened: as §3
PAM212 [6] = test: Drug uptake in mouse PAM212 cells assessed as intracellular 5-aminolaevulinic acid level per mg of protein at 1 mM after 4 hrs; format: ADME, cell-based; conditions: pam212, 4 h, 1000 µM
PAM212 [7] = test: Drug uptake in mouse PAM212 cells assessed as intracellular 5-aminolaevulinic acid level per mg of protein at 0.1 mM after 4 hrs; format: ADME, cell-based; conditions: pam212, 4 h, 100 µM
PAM212 [8] = test: Drug uptake in mouse PAM212 cells assessed as enhanced PpIX fluorescence at 0.01 mM after 4 hrs; format: ADME, cell-based; conditions: pam212, 4 h, 10 µM; procedure, shortened: as §1
PAM212 [9] = test: Cytotoxicity against mouse PAM212 cells after 24 hrs in absence of 2.5 J/cm2 blue light by MTT assay; format: functional, cell-based
Procedure, shortened: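 Dark toxicity. PAM212 keratinocytes (RPMI-1640, 10% FCS) were seeded about 5 × 10^4 cells/well and grown 48 h, PBS-washed, then given drug for 4 h without irradiation. Medium was replaced and cells were kept a further 24 h. MTT 1 mg/mL for 3 h, formazan dissolved in DMSO, absorbance at 570 nm.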

PAM212 [10] = test: Phototoxicity against mouse PAM212 cells assessed as cell viability at 0.1 mM after 4 hrs irradiated with 2.5 J/cm2 blue light by MTT assay relative to control; format: functional; conditions: PAM212, light or radiation study, read-out: Activity
Procedure, shortened: (§4)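 PAM212 cells were seeded about 5 × 10^4/well, grown 48 h, PBS-washed and incubated 4 h with drug at 0.01, 0.1 or 1 mM. Blue light (peak 420 nm) was delivered at 2.5 J/cm², although the methods section states 1.25 J/cm². Medium was then replaced and cells kept 24 h. MTT 1 mg/mL for 3 h, DMSO, A570; survival as % of non-irradiated drug-treated controls.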

PAM212 [11] = test: Drug uptake in mouse PAM212 cells assessed as enhanced PpIX fluorescence at 0.1 mM after 6 hrs; format: ADME, cell-based; conditions: pam212, 6 h, 100 µM; procedure, shortened: as §1
Caco-2 [12] = test: Drug uptake in human Caco-2 cells assessed as PpIX production per mg of protein at 1 mM after 4 hrs; format: ADME, cell-based; conditions: caco-2, 4 h, 1000 µM; procedure, shortened: as §3
Caco-2 [13] = test: Drug uptake in human Caco-2 cells assessed as intracellular 5-aminolaevulinic acid level per mg of protein at 1 mM after 4 hrs; format: ADME, cell-based; conditions: caco-2, 4 h, 1000 µM
A549 [14] = test: Drug uptake in human A549 cells assessed as PpIX production per mg of protein at 0.1 mM after 4 hrs; format: ADME, cell-based; conditions: a549, 4 h, 100 µM; procedure, shortened: as §3
A549 [15] = test: Drug uptake in human A549 cells assessed as intracellular 5-aminolaevulinic acid level per mg of protein at 0.1 mM after 4 hrs; format: ADME, cell-based; conditions: a549, 4 h, 100 µM
PAM212 [16] = test: Phototoxicity against mouse PAM212 cells assessed as cell viability at 0.01 mM after 4 hrs irradiated with 2.5 J/cm2 blue light by MTT assay relative to control; format: functional, cell-based; procedure, shortened: as §4
PAM212 [17] = test: Drug uptake in mouse PAM212 cells assessed as enhanced PpIX fluorescence at 0.01 mM after 6 hrs; format: ADME, cell-based; conditions: pam212, 6 h, 10 µM; procedure, shortened: as §1

Row | SMILES | Drug uptake (PAM212 [1]) | CHI [2] | CHI [3] | Drug uptake (PAM212 [4]) [ng/mg] | Drug uptake (PAM212 [5]) [ng/mg] | Drug uptake (PAM212 [6]) [µg/mg] | Drug uptake (PAM212 [7]) [µg/mg] | further results
1 | COC(=O)CCC(=O)CNC(=O)[C@@H](NC(C)=O)C(C)C | Active | 41.6 | 25.64 |  |  |  |  | 
2 | COC(=O)CCC(=O)CNC(=O)[C@H](Cc1ccc(O)cc1)NC(C)=O |  | 40.73 | 34.14 |  |  |  |  | 
3 | COCCOC(=O)CCC(=O)CNC(=O)[C@H](Cc1ccccc1)NC(C)=O | Active | 79.03 | 38.26 |  |  |  |  | Drug uptake (PAM212 [8]): Active
4 | CCCCCCOC(=O)CCC(=O)CNC(=O)[C@H](Cc1ccccc1)NC(C)=O | Active | 97.31 | 56.64 | 247 | 284 | 18.9 | 4.14 | Drug uptake (Caco-2 [12]): 480 ng/mg; Drug uptake (Caco-2 [13]): 14.8 µg/mg; Drug uptake (PAM212 [8]): Active; Drug uptake (A549 [14]): 10.1 ng/mg; viability at 100 µM (PAM212 [10]): 3%; Drug uptake (A549 [15]): 1.63 µg/mg; Activity (PAM212 [16]): Active
5 | COC(=O)CCC(=O)CNC(=O)[C@@H]1CCCN1C(C)=O |  | 27.47 | 18.69 |  |  |  |  | 
6 | CC[C@H](C)[C@H](NC(C)=O)C(=O)NCC(=O)CCC(=O)OC |  | 46.91 | 37.14 | 22.3 | 40.2 | 7.1 | 1.64 | 
7 | COC(=O)CCC(=O)CNC(=O)[C@H](Cc1c[nH]c2ccccc12)NC(C)=O |  | 22.08 | 37.35 | 38.9 | 26.6 | 10.3 | 2.41 | Drug uptake (Caco-2 [12]): -5.9 ng/mg; Drug uptake (Caco-2 [13]): 8.35 µg/mg; Drug uptake (A549 [14]): -0.02 ng/mg; Drug uptake (A549 [15]): 0.23 µg/mg
8 | COC(=O)CCC(=O)CNC(=O)[C@H]1CCCN1C(C)=O |  | 27.34 | 18.7 |  |  |  |  | 

Second part, led by results:

Row | Drug uptake (PAM212 [1]) | CHI [2] | CHI [3] | Drug uptake (PAM212 [4]) [ng/mg] | Drug uptake (PAM212 [5]) [ng/mg] | Drug uptake (PAM212 [6]) [µg/mg] | Drug uptake (PAM212 [7]) [µg/mg] | SMILES | further results
9 |  | 17.3 | 17.3 |  |  |  |  | COC(=O)CCC(=O)CNC(=O)[C@@H](C)NC(C)=O | 
10 |  | 28.89 | 15.59 |  |  |  |  | COC(=O)CCC(=O)CNC(=O)[C@H](Cc1cnc[nH]1)NC(C)=O | 
11 |  | 24.27 | 19.62 | 20.2 | 19.1 | 1.94 | 0.41 | COC(=O)CCC(=O)CNC(=O)[C@H](CC(=O)O)NC(C)=O | 
12 |  | 40.76 | 24.74 |  |  |  |  | COC(=O)CCC(=O)CNC(=O)[C@H](NC(C)=O)C(C)C | 
13 | Active | 35.01 | 23.14 | 276 | 165 | 5.04 | 1.2 | COC(=O)CCC(=O)CNC(=O)[C@H](CCC(=O)O)NC(C)=O | Activity (PAM212 [9]): inactive; viability at 100 µM (PAM212 [10]): 3%; Drug uptake (PAM212 [11]): Active
14 | Active | 17.08 | 14.18 | 12.9 | 10.9 | 3.93 | 0.88 | COC(=O)CCC(=O)CNC(=O)[C@H](C)NC(C)=O | Activity (PAM212 [9]): inactive; Drug uptake (PAM212 [17]): Active; Drug uptake (PAM212 [8]): Active; viability at 100 µM (PAM212 [10]): 3%
